Experimental data as given in ChEMBL document CHEMBL3632581, “Dimers of Melampomagnolide B Exhibit Potent Anticancer Activity against Hematological and Solid Tumor Cells” (J Med Chem, 2015).

Assays:
[1] = system: CCRF-CEM; assay: Cytotoxicity against human CCRF-CEM cells after 48 hrs by SRB assay; format: functional
In short: (§1)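 NCI-60 five-dose screen at 10−8 to 10−4 M. Cells were plated at 5,000–40,000/well in RPMI 1640 with 5% FBS and 2 mM L-glutamine, then preincubated 24 h, and time-zero plates were TCA-fixed. Compound was added from DMSO stocks and exposed 48 h at 37 °C. Cells were TCA-fixed, SRB-stained, and read at 515 nm. LC50 is the concentration halving the cell population through cell death.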

[2] = system: K562; assay: Cytotoxicity against human K562 cells after 48 hrs by SRB assay; format: functional; details: K562, 48 h; in short: as §1
[3] = system: MOLT-4; assay: Cytotoxicity against human MOLT4 cells after 48 hrs by SRB assay; format: functional; details: MOLT-4, 48 h; in short: as §1
[4] = system: RPMI-8226; assay: Cytotoxicity against human RPMI8226 cells after 48 hrs by SRB assay; format: functional; details: RPMI-8226, 48 h; in short: as §1
[5] = Cytotoxicity against human EKVX cells after 48 hrs by SRB assay; format: functional; in short: as §1
[6] = system: HOP-92; assay: Cytotoxicity against human HOP92 cells after 48 hrs by SRB assay; format: functional; details: HOP-92, 48 h; in short: as §1
[7] = system: COLO 205; assay: Cytotoxicity against human COLO205 cells after 48 hrs by SRB assay; format: functional; details: COLO 205, 48 h; in short: as §1
[8] = system: HCC 2998; assay: Cytotoxicity against human HCC2998 cells after 48 hrs by SRB assay; format: functional; details: HCC 2998, 48 h; in short: as §1
[9] = system: HCT-116; assay: Cytotoxicity against human HCT116 cells after 48 hrs by SRB assay; format: functional; details: HCT-116, 48 h; in short: as §1
[10] = system: HCT-15; assay: Cytotoxicity against human HCT15 cells after 48 hrs by SRB assay; format: functional; details: HCT-15, 48 h; in short: as §1
[11] = system: HT-29; assay: Cytotoxicity against human HT-29 cells after 48 hrs by SRB assay; format: functional; details: HT-29, 48 h; in short: as §1
[12] = system: SNB-75; assay: Cytotoxicity against human SNB75 cells after 48 hrs by SRB assay; format: functional; details: SNB-75, 48 h; in short: as §1
[13] = system: U-251; assay: Cytotoxicity against human U251 cells after 48 hrs by SRB assay; format: functional; details: U-251, 48 h
In short: (§2)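 NCI-60 screen: cells grown in RPMI 1640 with 5% FBS and 2 mM L-glutamine, plated at 5,000–40,000 cells/well by doubling time, and preincubated 24 h at 37 °C before drug. Drug was diluted from DMSO stock and given at five concentrations, 10−4 to 10−8 M, for 48 h. Cells fixed with cold TCA, SRB stained, OD read at 515 nm against time-zero and vehicle plates. LC50 taken as the concentration that halves cell population through cell death.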

[14] = system: M14; assay: Cytotoxicity against human M14 cells after 48 hrs by SRB assay; format: functional; details: M14, 48 h; in short: as §1
[15] = system: MDA-MB-435; assay: Cytotoxicity against human MDA-MB-435 cells after 48 hrs by SRB assay; format: functional; details: MDA-MB-435, 48 h; in short: as §1
[16] = system: SK-MEL-2; assay: Cytotoxicity against human SK-MEL-2 cells after 48 hrs by SRB assay; format: functional; details: SK-MEL-2, 48 h; in short: as §1
[17] = system: SK-MEL-28; assay: Cytotoxicity against human SK-MEL-28 cells after 48 hrs by SRB assay; format: functional; details: SK-MEL-28, 48 h; in short: as §1
[18] = system: UACC-257; assay: Cytotoxicity against human UACC257 cells after 48 hrs by SRB assay; format: functional; details: UACC-257, 48 h; in short: as §2
[19] = system: OVCAR-3; assay: Cytotoxicity against human OVCAR3 cells after 48 hrs by SRB assay; format: functional; details: OVCAR-3, 48 h; in short: as §1
[20] = system: OVCAR-5; assay: Cytotoxicity against human OVCAR5 cells after 48 hrs by SRB assay; format: functional; details: OVCAR-5, 48 h; in short: as §1
[21] = system: 786-0; assay: Cytotoxicity against human 786-0 cells after 48 hrs by SRB assay; format: functional; details: 786-0, 48 h; in short: as §1
[22] = system: A498; assay: Cytotoxicity against human A498 cells after 48 hrs by SRB assay; format: functional; details: A498, 48 h; in short: as §1
[23] = system: RXF 393; assay: Cytotoxicity against human RXF393 cells after 48 hrs by SRB assay; format: functional; details: RXF 393, 48 h; in short: as §1
[24] = system: TK-10; assay: Cytotoxicity against human TK10 cells after 48 hrs by SRB assay; format: functional; details: TK-10, 48 h; in short: as §2
[25] = system: MCF7; assay: Cytotoxicity against human MCF7 cells after 48 hrs by SRB assay; format: functional; details: MCF7, 48 h
In short: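 NCI-60 screen: cells in RPMI 1640 with 5% FBS and 2 mM L-glutamine, preincubated 24 h at 37 °C. Compound was then added for 48 h at five concentrations (10−4 to 10−8 M). Cells were fixed with cold TCA and stained with 0.4% SRB in 1% acetic acid, and OD read at 515 nm. GI50 is the concentration halving net protein increase versus control.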

[26] = system: MDA-MB-231; assay: Cytotoxicity against human MDA-MB-231 cells after 48 hrs by SRB assay; format: functional; details: MDA-MB-231, 48 h; in short: as §1
[27] = Cytotoxicity against human Hs 578T cells after 48 hrs by SRB assay; format: functional; in short: as §1
[28] = system: T47D; assay: Cytotoxicity against human T47D cells after 48 hrs by SRB assay; format: functional; in short: as §2
[29] = Antileukemic activity against human AML01 cells after 24 hrs by annexin V/7-AAD staining-based flow cytometric analysis; format: functional, cell-based
In short: (§3)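 Primary AML specimens from consenting donors, isolated by Ficoll-Paque gradient and sometimes cryopreserved. Cells were held 1 h in serum-free IMDM with 20% BIT 9500, LDL and β-mercaptoethanol before drug (DMSO stock diluted in PBS, ≤0.5% DMSO final). Exposure was 24 h over 0.5-10 μM. Annexin V/7-AAD double-negative cells, normalized to vehicle, gave the EC50. Run in triplicate.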

[30] = Antileukemic activity against human AML03 cells after 24 hrs by annexin V/7-AAD staining-based flow cytometric analysis; format: functional, cell-based; in short: as §3
[31] = Antileukemic activity against human AML04 cells after 24 hrs by annexin V/7-AAD staining-based flow cytometric analysis; format: functional, cell-based; in short: as §3
[32] = Antileukemic activity against human AML05 cells after 24 hrs by annexin V/7-AAD staining-based flow cytometric analysis; format: functional, cell-based; in short: as §3
[33] = Potency index, ratio of parthenolide EC50 to compound EC50 for human M9-ENL1 cells; format: functional
[34] = read-out: LC50 (the source's name)

Question: With C=C1C(=O)O[C@H]2[C@H]1CC/C(COC(=O)NCCCCNC(=O)OC/C1=C/CC[C@@]3(C)O[C@H]3[C@H]3OC(=O)C(=C)[C@@H]3CC1)=C\CC[C@@]1(C)O[C@@H]21 as the compound, how does the GI50 [1] read?
Answer: The GI50 was 0.27 µM.

Question: What about the CC50 [1, 34] of the same compound?
Answer: Its CC50 is greater than 100 µM.

Question: And the GI50 [2]?
Answer: Its GI50 is 0.66 µM.

Question: And the CC50 [2, 34]?
Answer: Its CC50 is greater than 100 µM.

Question: And the GI50 [3]?
Answer: The GI50 was 1.47 µM.

Question: And the CC50 [3, 34]?
Answer: Its CC50 is greater than 100 µM.

Question: What about the GI50 [4] of the same compound?
Answer: The GI50 was 0.54 µM.

Question: And the CC50 [4, 34]?
Answer: The CC50 was greater than 100 µM.

Question: And the GI50 [5]?
Answer: Its GI50 is 3.69 µM.

Question: And the CC50 [5, 34]?
Answer: The CC50 was 37.3 µM.

Question: What about the GI50 [6] of the same compound?
Answer: Its GI50 is 0.28 µM.

Question: And the CC50 [6, 34]?
Answer: Its CC50 is 46.1 µM.

Question: And the GI50 [7]?
Answer: Its GI50 is 0.46 µM.

Question: What about the CC50 [7, 34] of the same compound?
Answer: Its CC50 is 5.79 µM.

Question: And the GI50 [8]?
Answer: Its GI50 is 2.35 µM.

Question: And the CC50 [8, 34]?
Answer: Its CC50 is 9.73 µM.

Question: And the GI50 [9]?
Answer: Its GI50 is 1.12 µM.

Question: And the CC50 [9, 34]?
Answer: Its CC50 is 6.19 µM.

Question: What about the GI50 [10] of the same compound?
Answer: Its GI50 is 5.61 µM.

Question: What about the CC50 [10, 34] of the same compound?
Answer: The CC50 was 56.3 µM.

Question: And the GI50 [11]?
Answer: Its GI50 is 0.6 µM.

Question: And the CC50 [11, 34]?
Answer: The CC50 was greater than 100 µM.

Question: What about the GI50 [12] of the same compound?
Answer: The GI50 was 2.19 µM.

Question: What about the CC50 [12, 34] of the same compound?
Answer: The CC50 was 66.3 µM.

Question: And the GI50 [13]?
Answer: Its GI50 is 2.94 µM.

Question: What about the CC50 [13, 34] of the same compound?
Answer: The CC50 was 33.3 µM.

Question: And the GI50 [14]?
Answer: The GI50 was 1.97 µM.

Question: What about the CC50 [14, 34] of the same compound?
Answer: Its CC50 is 16.3 µM.

Question: What about the GI50 [15] of the same compound?
Answer: Its GI50 is 1.24 µM.

Question: And the CC50 [15, 34]?
Answer: The CC50 was 9.42 µM.

Question: And the GI50 [16]?
Answer: The GI50 was 1.77 µM.

Question: And the CC50 [16, 34]?
Answer: The CC50 was 29.3 µM.

Question: And the GI50 [17]?
Answer: Its GI50 is 0.52 µM.

Question: What about the CC50 [17, 34] of the same compound?
Answer: Its CC50 is 8.08 µM.

Question: What about the GI50 [18] of the same compound?
Answer: The GI50 was 1.68 µM.

Question: What about the CC50 [18, 34] of the same compound?
Answer: Its CC50 is 22.9 µM.

Question: And the GI50 [19]?
Answer: Its GI50 is 0.69 µM.

Question: What about the CC50 [19, 34] of the same compound?
Answer: The CC50 was 4.76 µM.

Question: What about the GI50 [20] of the same compound?
Answer: The GI50 was 1.75 µM.

Question: What about the CC50 [20, 34] of the same compound?
Answer: Its CC50 is 7.79 µM.

Question: And the GI50 [21]?
Answer: The GI50 was 1.99 µM.

Question: What about the CC50 [21, 34] of the same compound?
Answer: Its CC50 is 9.11 µM.

Question: And the GI50 [22]?
Answer: Its GI50 is 6.36 µM.

Question: What about the CC50 [22, 34] of the same compound?
Answer: Its CC50 is 43.9 µM.

Question: What about the GI50 [23] of the same compound?
Answer: The GI50 was 1.44 µM.

Question: What about the CC50 [23, 34] of the same compound?
Answer: Its CC50 is 7.84 µM.

Question: And the GI50 [24]?
Answer: The GI50 was 1.61 µM.

Question: What about the CC50 [24, 34] of the same compound?
Answer: Its CC50 is 11.3 µM.

Question: And the GI50 [25]?
Answer: The GI50 was 0.38 µM.

Question: What about the GI50 [26] of the same compound?
Answer: The GI50 was 1.53 µM.

Question: What about the LC50 [26] of the same compound?
Answer: Its LC50 is 6.83 µM.

Question: And the GI50 [27]?
Answer: Its GI50 is 2.54 µM.

Question: What about the CC50 [27, 34] of the same compound?
Answer: The CC50 was greater than 100 µM.

Question: What about the GI50 [28] of the same compound?
Answer: The GI50 was 1.51 µM.

Question: And the CC50 [28, 34]?
Answer: Its CC50 is greater than 100 µM.

Question: And the EC50 [29]?
Answer: The EC50 was 2.2 µM.

Question: And the EC50 [30]?
Answer: The EC50 was 7.3 µM.

Question: What about the EC50 [31] of the same compound?
Answer: The EC50 was 4.2 µM.

Question: And the EC50 [32]?
Answer: The EC50 was 2 µM.

Question: And the “Ratio EC50” value [33]?
Answer: Its value is 2.
